Experimental data taken from ChEMBL document CHEMBL1140299, “1-Benzhydryl-3-phenylurea and 1-benzhydryl-3-phenylthiourea derivatives: new templates among the CB1 cannabinoid receptor inverse agonists” (J Med Chem, 2005).

What was measured:
[1] = target: T1, Cannabinoid receptor 1 (Homo sapiens, UniProt P21554); assay: Activity at human CB1 receptor by [35S]GTP-gamma-S binding stimulation assay; assay type: functional
[2] = target: T1, Cannabinoid receptor 1; assay: biochemical; assay type: cell-based, CHO
[3] = target: T1, Cannabinoid receptor 1; conditions: at 10 µM
[4] = target: Cannabinoid receptor 2 (Homo sapiens) (UniProt P34972); assay: Displacement of [3H]CP-55940 from human CB2 receptor expressed in CHO cells at 10 uM; assay type: cell-based
Cannabinoid receptor 2 (Homo sapiens), sequence (P34972 whole entry): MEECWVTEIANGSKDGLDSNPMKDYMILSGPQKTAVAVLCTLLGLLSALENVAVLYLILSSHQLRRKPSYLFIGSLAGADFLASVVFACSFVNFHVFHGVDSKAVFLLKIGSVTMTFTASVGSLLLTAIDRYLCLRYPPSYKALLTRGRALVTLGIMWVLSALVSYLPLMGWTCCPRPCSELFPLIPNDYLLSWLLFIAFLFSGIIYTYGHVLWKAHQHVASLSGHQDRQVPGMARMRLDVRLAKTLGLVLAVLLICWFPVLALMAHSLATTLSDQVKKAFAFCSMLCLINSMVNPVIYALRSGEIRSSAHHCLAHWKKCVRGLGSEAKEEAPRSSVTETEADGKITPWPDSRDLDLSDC
Outline: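 Competition binding on membranes of cells expressing hCB2 (40 µg per tube) with [3H]-CP-55940 (1 nM) at 30 °C for 1 h. Buffer: 50 mM Tris-HCl, 3 mM MgCl2, 1 mM EDTA, 0.5% BSA, pH 7.4. DMSO stocks diluted 100× into buffer. Nonspecific binding defined with 10 µM HU-210. Bound label collected by filtration on PEI-pretreated GF/B filters and counted by scintillation. Run at least in triplicate.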

T1 sequence (P21554 whole entry): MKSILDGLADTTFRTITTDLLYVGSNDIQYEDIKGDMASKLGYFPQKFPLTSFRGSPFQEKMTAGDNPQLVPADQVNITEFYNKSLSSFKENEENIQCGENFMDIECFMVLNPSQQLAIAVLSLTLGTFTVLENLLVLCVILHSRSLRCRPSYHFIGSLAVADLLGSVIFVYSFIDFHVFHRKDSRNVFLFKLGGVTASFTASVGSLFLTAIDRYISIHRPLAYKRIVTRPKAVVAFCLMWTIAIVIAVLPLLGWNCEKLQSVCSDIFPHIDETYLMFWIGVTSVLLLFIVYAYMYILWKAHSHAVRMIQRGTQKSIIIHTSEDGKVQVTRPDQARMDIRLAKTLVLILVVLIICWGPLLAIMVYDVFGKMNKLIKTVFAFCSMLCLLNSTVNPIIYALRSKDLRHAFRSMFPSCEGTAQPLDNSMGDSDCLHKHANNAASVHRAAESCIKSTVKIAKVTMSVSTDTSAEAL

| SMILES | EC50 [1] | Ki [2] | Emax ([3]; filed as agonist) [%] | Activity [4] [%] | Emax ([3]; filed as inverse agonist) [%] |
| --- | --- | --- | --- | --- | --- |
| CCCCCCC(C)(C)c1cc(O)c2c(c1)OC(C)(C)[C@H]1CC=C(CO)C[C@H]21 [DEXANABINOL] | 0.0006 µM (inverse agonist) | 0.019 µM (antagonist) | 200 |  |  |
| O=C(Nc1ccc(Br)cc1)NC(c1ccc(I)cc1)c1ccc(I)cc1 |  | 0.75 µM (antagonist) |  | 19 |  |
| CCCCCCc1ccc(NC(=O)NC(c2ccccc2)c2ccccc2)cc1 |  |  |  | 24 |  |
| O=C(Nc1ccc(CO)cc1)NC(c1ccc(Br)cc1)c1ccc(Br)cc1 |  |  |  | < 20 |  |
| O=C(Nc1ccc(Cl)cc1)NC(c1ccc(Cl)cc1)c1ccc(Cl)cc1 | 1.05 µM (inverse agonist) | 1.1 µM (antagonist) |  | 24 | -74 |
| O=C(Nc1ccc(Br)cc1)NC(c1ccc(Cl)cc1)c1ccc(Cl)cc1 | 0.7 µM (inverse agonist) | 1.25 µM (antagonist) |  | 29 | -66 |
| O=C1NC(c2ccc(Br)cc2)(c2ccc(Br)cc2)C(=O)N1c1ccccc1 |  |  |  | < 20 |  |
| O=C(Nc1ccc(I)cc1)NC(c1ccccc1)c1ccccc1 |  |  |  | < 10 |  |
| O=C1N(c2ccccc2)C(=S)NC1(c1ccc(Br)cc1)c1ccc(Br)cc1 |  | 3.45 µM (antagonist) |  | < 20 |  |
| O=C(Nc1ccccc1)NC(c1ccccc1)c1ccccc1 |  |  |  | < 10 |  |
| O=C(Nc1ccc(Br)cc1)NC(c1ccc(Br)cc1)c1ccc(Br)cc1 | 0.5 µM (inverse agonist) | 0.5 µM (antagonist) |  | 22 | -61 |
| S=C(Nc1ccc(Cl)cc1)NC(c1ccc(Br)cc1)c1ccc(Br)cc1 | 1.25 µM (inverse agonist) | 1.5 µM (antagonist) |  | 29 | -61 |
| O=C(Nc1ccccc1F)NC(c1ccccc1)c1ccccc1 |  |  |  | < 10 |  |
| O=C(Nc1ccc(Br)cc1)NC(c1ccccc1)c1ccccc1 |  |  |  | < 20 |  |
| O=C(Nc1ccc(Cl)cc1)NC(c1ccc(Br)cc1)c1ccc(Br)cc1 | 0.45 µM (inverse agonist) | 0.65 µM (antagonist) |  | 31 | -72 |
| S=C(Nc1ccccc1)NC(c1ccc(Cl)cc1)c1ccc(Cl)cc1 |  | 2.9 µM (antagonist) |  | 23 |  |
| O=C(Nc1ccccc1)NC(c1ccc(F)cc1)c1ccc(F)cc1 |  |  |  | < 10 |  |
| O=C1NC(c2ccc(F)cc2)(c2ccc(F)cc2)C(=O)N1c1ccccc1 |  |  |  | < 20 |  |
| O=C(Nc1ccccc1)NC(c1ccc(Cl)cc1)c1ccc(Cl)cc1 |  | 7.05 µM (antagonist) |  | 23 |  |
| O=C1NC(c2ccccc2)(c2ccccc2)C(=O)N1c1ccc(Br)cc1 |  |  |  | < 20 |  |
| O=C1N(c2ccc(Cl)cc2)C(=S)NC1(c1ccc(Br)cc1)c1ccc(Br)cc1 |  | 2.75 µM (antagonist) |  | < 20 |  |
| O=C1NC(c2ccccc2)(c2ccccc2)C(=O)N1c1ccccc1 |  |  |  | < 20 |  |
| S=C(Nc1ccccc1)NC(c1ccc(Br)cc1)c1ccc(Br)cc1 |  | 1.8 µM (antagonist) |  | 29 |  |
| O=C(Nc1ccccc1)NC(c1ccc(Br)cc1)c1ccc(Br)cc1 |  | 2.9 µM (antagonist) |  | 38 |  |
| O=C(Nc1ccc(F)cc1)NC(c1ccccc1)c1ccccc1 |  |  |  | < 10 |  |
| CCCCCCc1ccc(NC(=O)NC(c2ccc(Br)cc2)c2ccc(Br)cc2)cc1 |  |  |  | < 20 |  |
| O=C(Nc1ccc(I)cc1)NC(c1ccc(Br)cc1)c1ccc(Br)cc1 |  |  |  | 34 |  |
| O=C(Nc1ccc(Cl)cc1)NC(c1ccccc1)c1ccccc1 |  |  |  | < 20 |  |
| COc1ccc(NC(=O)NC(c2ccccc2)c2ccccc2)cc1 |  |  |  | < 20 |  |
| S=C(Nc1ccc(Cl)cc1)NC(c1ccc(Cl)cc1)c1ccc(Cl)cc1 |  | 1.9 µM (antagonist) |  | 23 |  |
